ChEMBL document CHEMBL4024795, “G-Quadruplex Identification in the Genome of Protozoan Parasites Points to Naphthalene Diimide Ligands as New Antiparasitic Agents” (J Med Chem, 2018)
Calls of active or inactive are those of the source. The calls are words filed in the database; no cut-off is given here.

Experiments:
Leishmania major = assay: Antileishmanial activity against Leishmania major MHOM/IL/80/Friedlin promastigotes after 72 hrs by MTT assay; type: functional
Method in brief: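 L. major Friedlin promastigotes at 1 × 10^6 per mL, 72 h at 28 °C in modified RPMI-1640 + 10% hiFBS with increasing drug concentrations; proliferation by MTT, absorbance 540 nm.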

Danio rerio [1] = species: Danio rerio; assay: Acute toxicity in AB zebrafish embryo assessed as no observed effect concentration with mortality score of >20% at 100 uM after 96 hrs post-fertlization; details: in vivo
Method in brief: (§1)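 AB-strain embryos, with abnormal ones discarded, were placed 20 per condition at 3 hpf into compound dilutions in 0.1% DMSO/E3 (0.01, 0.1, 1, 10, 100 μM) and kept at 28.5 °C to 96 hpf. Mortality was scored and LC50 fitted by sigmoidal curve. NOEC/LOEC took >20% mortality as the effect. Controls were 0.1% DMSO (triplicate) and DEAB.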

MRC5 = assay: Cytotoxicity against human MRC5 cells assessed as cell growth inhibition after 72 hrs by MTT assay; type: cell-based; details: MRC5, 72 h
Method in brief: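 MRC5 cells in low-glucose DMEM + 10% hiFBS, seeded by trypsinization at 5000 cells/well with increasing compound concentrations. MTT read-out after 72 h at 37 °C. IC50 = 50% growth reduction versus untreated cells.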

Plasmodium falciparum = assay: Antimalarial activity against erythrocyte stage of Plasmodium falciparum 3D7 preincubated for 48 hrs followed by [3H]-hypoxanthine addition measured after 18 hrs by liquid scintillation counting; type: functional
Method in brief: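 P. falciparum 3D7-infected erythrocytes (1.5% hematocrit, 0.6% parasitemia) in RPMI 1640 + 10% AB human serum, DMSO ≤0.25% final. After 48 h at 37 °C, 0.6 μCi [3H]-hypoxanthine added for 18 h. Cells harvested onto glass-fibre filters and counted by scintillation, with uninfected-erythrocyte background subtracted. IC50 = 50% growth inhibition.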

[2] = (§2) Acute toxicity in AB zebrafish embryo assessed as mortality after 96 hrs post-fertlization; set-up: species or system Danio rerio; details: AB, in vivo; method in brief: as §1
[3] = Selectivity index, ratio of IC50 for human MRC5 cells to IC50 for erythrocyte stage of Plasmodium falciparum 3D7; type: toxicity; details: read-out: Ratio IC50
[4] = test system: Trypanosoma brucei brucei; assay: Antitrypanosomal activity against bloodstream form of Trypanosoma brucei brucei after 72 hrs by alamar blue assay; type: functional
Method in brief: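 Bloodstream-form T. b. brucei single marker S427 (S16) in HMI-9 + 10% hiFBS, seeded at 1 × 10^4 per mL. Increasing compound concentrations for 72 h at 37 °C, 5% CO2. Proliferation by alamarBlue fluorescence (ex 550/em 590 nm).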

[5] = Selectivity index, ratio of IC50 for human MRC5 cells to IC50 for bloodstream form of Trypanosoma brucei brucei; type: toxicity; details: read-out: Ratio IC50
Method in brief: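 Ratio of IC50 in MRC-5 to IC50 in parasite. Bloodstream-form T. b. brucei single-marker S427 (1 × 10^4/mL, HMI-9 + 10% hiFBS) was exposed to increasing compound for 72 h at 37 °C, 5% CO2, with alamarBlue fluorescence (ex 550/em 590).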

[6] = Selectivity index, ratio of IC50 for human MRC5 cells to IC50 for Leishmania major MHOM/IL/80/Friedlin promastigotes; type: toxicity; details: read-out: Ratio IC50
Method in brief: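 SI is IC50(MRC-5)/IC50(parasite). L. major Friedlin promastigotes (1 × 10^6/mL) were exposed to increasing compound in modified RPMI-1640 + 10% hiFBS for 72 h at 28 °C, with MTT read at 540 nm. MRC5 cells (5000/well, low-glucose DMEM + 10% hiFBS) got increasing compound for 72 h at 37 °C, with MTT read-out. IC50 is versus untreated cells.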

[7] = Drug localization in Trypanosoma brucei kinetoplast at 5 uM after 150 mins by confocal microscopic analysis; type: ADME; details: 2.5 h
Method in brief: (§3)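 T. brucei exposed to 5 μM compound in medium at 37 °C for 30 or 150 min. Fixed in 4% paraformaldehyde for 30 min, washed twice in cold PBS, then imaged by confocal microscopy using the compounds' intrinsic fluorescence.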

[8] = Drug localization in Trypanosoma brucei kinetoplast at 5 uM after 30 mins by confocal microscopic analysis; type: ADME; details: 0.5 h; method in brief: as §3
Danio rerio [9] = species: Danio rerio; assay: Acute toxicity in AB zebrafish embryo assessed as lowest observed effect concentration with mortality score of >20% at 100 uM after 96 hrs post-fertlization; details: in vivo; method in brief: as §1
Trypanosoma brucei [10] = assay: Drug localization in Trypanosoma brucei nucleus at 5 uM after 150 mins by confocal microscopic analysis; type: ADME; details: 2.5 h; method in brief: as §3
[11] = Drug localization in Trypanosoma brucei nucleus at 5 uM after 30 mins by confocal microscopic analysis; type: ADME; details: 0.5 h; method in brief: as §3
[12] = test system: human telomeric hTel G-quadruplex DNA (Homo sapiens); assay: Binding affinity to FT-labeled human telomeric hTel G-quadruplex DNA assessed as change in melting temperature at 2 uM at pH 7.2 by FRET melting assay
Trypanosoma brucei [13] = assay: Binding affinity to Trypanosoma brucei FT-labeled EBR1 G-quadruplex DNA at 3 uM by circular dichroism spectroscopic analysis
Method in brief: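 EBR1-FT quadruplex at 3 μM in 10 mM lithium cacodylate pH 7.2 with 100 mM KCl, titrated with ligand (ratio 1:0 to 1:10). Spectra recorded at 25 °C in a 1 cm cell, average of three scans at 100 nm/min, 2 nm bandwidth.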

Danio rerio [14] = species: Danio rerio; assay: as §2; details: in vivo, 96 h; method in brief: as §1

Compound `CCCCCCCCCCCCCCCCOP(=O)([O-])OCC[N+](C)(C)C` [MILTEFOSINE] has an IC50 (Leishmania major) of 6.07 µM.
In the case of `CN(C)CCCN1C(=O)c2ccc3c4c(c(NCc5cn([C@@H]6O[C@H](CO)[C@@H](O)[C@H](O)[C@H]6O)nn5)cc(c24)C1=O)C(=O)N(CCCN(C)C)C3=O`, the NOAEL (Danio rerio [1]) is reported as 100 µM, the IC50 (MRC5) is reported as 1.15 µM and the IC50 (Plasmodium falciparum) is reported as 1.35 µM. It also gave an IC50 (Leishmania major) of 0.244 µM, an LC50 at 96 h [2] greater than 1000 µM and a selectivity ratio [3] of 0.9. It also gave an IC50 [4] of 0.024 µM.
Work on `CC(=O)N[C@@H]1[C@@H](O)[C@H](O)[C@@H](CO)O[C@H]1n1cc(CNc2cc3c4c(ccc5c4c2C(=O)N(CCCN(C)C)C5=O)C(=O)N(CCCN(C)C)C3=O)nn1` yielded an NOAEL (Danio rerio [1]) of 100 µM, an IC50 (MRC5) of 0.51 µM and an IC50 (Plasmodium falciparum) of 0.36 µM. The selectivity ratio [5] was 5.7, the IC50 (Leishmania major) was 1.04 µM and the selectivity ratio [6] was 0.5. The LC50 at 96 h [2] was greater than 1000 µM, the selectivity ratio [3] was 1.4 and the IC50 [4] was 0.089 µM.
With `CCCNc1cc2c3c(ccc4c3c1C(=O)N(CCCN(C)C)C4=O)C(=O)N(CCCN(C)C)C2=O` the NOAEL (Danio rerio [1]) was 100 µM, the IC50 (MRC5) was 0.36 µM and the Drug uptake [7] was “Active”. For the same compound, the Drug uptake [8] was “Active”, the IC50 (Plasmodium falciparum) was 0.091 µM and the MTC (Danio rerio [9]) was 1000 µM. The Drug uptake (Trypanosoma brucei [10]) was “Active”, the Drug uptake [11] was “Active” and the IC50 (Leishmania major) was 0.034 µM. For the same compound, the ΔTm [12] was 19 °C, the Activity (Trypanosoma brucei [13]) was “Active” and the LC50 (Danio rerio [14]) was 410 µM. It also gave a selectivity ratio [3] of 4.
In the case of `CN(C)CCCN1C(=O)c2ccc3c4c(c(NCc5cn(CCO[C@@H]6O[C@H](CO)[C@@H](O)[C@H](O)[C@H]6O)nn5)cc(c24)C1=O)C(=O)N(CCCN(C)C)C3=O`, the NOAEL (Danio rerio [1]) is reported as 100 µM, the IC50 (MRC5) is reported as 0.71 µM and the Drug uptake [7] is reported as “Active”. For the same compound, the Drug uptake [8] was “Active”, the IC50 (Plasmodium falciparum) was 0.275 µM and the Drug uptake (Trypanosoma brucei [10]) was “Active”. For the same compound, the Drug uptake [11] was “Active”, the IC50 (Leishmania major) was 0.537 µM and the ΔTm [12] was 10 °C. For the same compound, the Activity (Trypanosoma brucei [13]) was “Active”, the LC50 at 96 h [2] was greater than 1000 µM and the selectivity ratio [3] was 2.6.
In the case of `C[n+]1ccc(-c2c3nc(c(-c4cc[n+](C)cc4)c4ccc([nH]4)c(-c4cc[n+](C)cc4)c4nc(c(-c5cc[n+](C)cc5)c5ccc2[nH]5)C=C4)C=C3)cc1`, the IC50 (MRC5) is reported as greater than 25 µM, the IC50 (Plasmodium falciparum) is reported as greater than 25 µM and the IC50 (Leishmania major) is reported as 20.8 µM. For the same compound, the selectivity ratio [6] was greater than 1.7 and the IC50 [4] was greater than 10 µM.
`CN(C)CCCN1C(=O)c2ccc3c4c(c(NCc5cn(CCO[C@H]6O[C@H](CO)[C@@H](O)[C@H](O)[C@@H]6O)nn5)cc(c24)C1=O)C(=O)N(CCCN(C)C)C3=O` gave an NOAEL (Danio rerio [1]) of 100 µM, an IC50 (MRC5) of 0.81 µM and an IC50 (Plasmodium falciparum) of 0.18 µM. For the same compound, the selectivity ratio [5] was 38.6, the IC50 (Leishmania major) was 0.306 µM and the selectivity ratio [6] was 2.6. For the same compound, the LC50 at 96 h [2] was greater than 1000 µM, the selectivity ratio [3] was 4.5 and the IC50 [4] was 0.021 µM.
With `CN(C)c1ccc(Nc2c3ccc(NC(=O)CCN4CCCC4)cc3nc3cc(NC(=O)CCN4CCCC4)ccc23)cc1` the IC50 (MRC5) was 8.33 µM, the IC50 (Plasmodium falciparum) was 9.7 µM and the selectivity ratio [5] was 1.5. The IC50 (Leishmania major) was 12.7 µM, the selectivity ratio [6] was 0.7 and the selectivity ratio [3] was 0.9. The IC50 [4] was 5.51 µM.
In the case of `C[C@H]1O[C@@H](n2cc(CNc3cc4c5c(ccc6c5c3C(=O)N(CCCN(C)C)C6=O)C(=O)N(CCCN(C)C)C4=O)nn2)[C@H](O)[C@@H](O)[C@@H]1O`, the NOAEL (Danio rerio [1]) is reported as 100 µM, the IC50 (MRC5) is reported as 0.91 µM and the IC50 (Plasmodium falciparum) is reported as 0.225 µM. For the same compound, the selectivity ratio [5] was 53.5, the IC50 (Leishmania major) was 0.184 µM and the selectivity ratio [6] was 4.9. The LC50 (Danio rerio [14]) was 170 µM, the selectivity ratio [3] was 4 and the IC50 [4] was 0.017 µM.
`NCCOc1cc(C(=O)Nc2cc(OCCN)c3ccccc3n2)nc(C(=O)Nc2cc(OCCN)c3ccccc3n2)c1` [PYRIDOSTATIN] gave an IC50 (MRC5) of 5.38 µM, an IC50 (Plasmodium falciparum) of 2.65 µM and a selectivity ratio [5] of 0.7. It also gave an IC50 (Leishmania major) of 5 µM, a selectivity ratio [6] of 1.1 and a selectivity ratio [3] of 2. The IC50 [4] was 7.82 µM.
